In PMC2856757 (Journal of structural biology, 2010):

Assays:
Type in all cases: physicochemical
[1] = Thermal denaturation by circular dichroism spectroscopy at 222 nm; details: CD at 222 nm, benign buffer (100mM KCl, 50mM PO4, pH 7), 5°C to 90°C in 0.5°C increments, 60°C/hour, from plot of fraction folded versus temperature
Outline: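 Disulfide-bridged two-stranded peptides (air-oxidised overnight at 4°C in 100mM ammonium bicarbonate, pH 8.3) diluted to 0.2 mg/ml in 100mM KCl, 50mM PO4, pH 7 (1 mm cell). Concentration by amino acid analysis. Ellipticity at 222 nm scanned 5°C to 90°C, 0.5°C steps, 60°C/hour. Fraction folded from observed, fully folded and fully unfolded ellipticities. Tm is the 50%-unfolded temperature; ΔTm is taken versus native peptide.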

[2] = RP-HPLC temperature profiling of peptide self-association; details: Gemini C18, 100mM NaClO4, 10mM NH4H2PO4, pH 7, 2%B per minute, 5°C - 80°C in 3°C increments, peptide 1.7mg/ml, retention times normalized to 5°C minus random coil control peptide
Outline: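 Gradient is 0-100%B over 50 minutes; eluent B is 50/50 H2O/CH3CN with the same salts. Retention time at each temperature minus that at 5°C gives the normalised value. Association parameter = peptide normalised value minus control normalised value; the maximum is reported.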

[3] = Circular dichroism spectra; details: 5°C; for [θ]222 Benign (mean residue ellipticity at 222 nm): CD, peptide 211μm to 265μm (0.2 mg/ml), 1 mm cell, average of 6 scans; for [θ]222 Benign (mean residue ellipticity at 222 nm) / [θ]222/[θ]208 Benign: benign buffer (100mM KCl, 50mM PO4, pH 7); for [θ]222/[θ]208 50% TFE / [θ]222/[θ]208 Benign: ratio of mean residue ellipticity at 222 nm and 208 nm; for [θ]222/[θ]208 50% TFE: 50/50 benign buffer/TFE (v/v)
Outline: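 Disulfide-bridged peptides (N-acetylated, C-amidated, N-terminal Cys-Gly-Gly, air-oxidised overnight at 4°C in 100mM ammonium bicarbonate pH 8.3). Stocks of 2mg/mL in benign buffer are diluted to 0.2 mg/ml in benign buffer or buffer with 50% TFE. Concentration is by amino acid analysis. Scans run 190–255 nm in 0.5 nm steps at 50 nm per minute. Ellipticity is converted to molar ellipticity using mean residue weight, path length and concentration.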

[4] = listed as R101A/L110A/K112A/K118A

| Substance | Tm (temperature at which 50% of the peptide is unfolded) [1] [°C] | Tm (temperature at which 50% of the peptide is unfolded) [1, 4] | PA,Max (maximum association parameter, self-association) [2] | PA,Max (maximum association parameter, self-association) [2, 4] | [θ]222 Benign (mean residue ellipticity at 222 nm) [3] | [θ]222/[θ]208 50% TFE [3] [deg cm^2 dmol^-1] | [θ]222/[θ]208 Benign [3] [deg cm^2 dmol^-1] | [θ]222/[θ]208 Benign ([3]; listed as native peptide) |
| --- | --- | --- | --- | --- | --- | --- | --- | --- |
| TM7: TM85-119 analog with R101A/L110A/K112A/K118A substitutions (VASLNRRIQLVEEELDAAQERLATAAQALEEAEAA; not fully specified; Cys-Gly-Gly linker; UniProt P09493 85-119, looked up, variant R101A L110A K112A K118A) | <5 | less than 5 °C | 0 | zero | -9,578 deg cm^2 dmol^-1 | 0.97 | 0.86 |  |
| TM3: TM85-119 analog with K112A/K118A substitutions (VASLNRRIQLVEEELDRAQERLATALQALEEAEAA; not fully specified; Cys-Gly-Gly linker; UniProt P09493 85-119, looked up, variant K112A K118A) | 45.3 |  | 2.4 |  | -29,457 deg cm^2 dmol^-1 | 0.97 | 1.08 |  |
| Native: native tropomyosin 85-119 coiled-coil sequence with N-terminal Cys-Gly-Gly linker, N-acetylated, C-amidated, disulfide-bridged (Ac-CGGVASLNRRIQLVEEELDRAQERLATALQKLEEAEKA-NH2; also: disulfide-bridged two-stranded dimer (linker Cys); UniProt P09493 85-119, looked up, fragment) | 52.9 |  | 3.4 |  | -36,213 deg cm^2 dmol^-1 | 0.96 | 1.08 | greater than 1 deg cm^2 dmol^-1 |
| TM4: TM85-119 analog with R101A substitution (VASLNRRIQLVEEELDAAQERLATALQKLEEAEKA; not fully specified; Cys-Gly-Gly linker; UniProt P09493 85-119, looked up, variant R101A) | 46.0 |  | 1.8 |  | -34,390 deg cm^2 dmol^-1 | 0.96 | 1.08 |  |
| TM2: TM85-119 analog with K118A substitution (VASLNRRIQLVEEELDRAQERLATALQKLEEAEAA; not fully specified; Cys-Gly-Gly linker; UniProt P09493 85-119, looked up, variant K118A) | 48.7 |  | 2.7 |  | -30,548 deg cm^2 dmol^-1 | 0.97 | 1.08 |  |
